Tests used:
[1] = molecular target: T1, 5-hydroxytryptamine receptor 1A (Homo sapiens, UniProt P08908); assay: Displacement of [3H]8-OH-DPAT from recombinant human 5-HT1A receptor expressed in HEK293 cell membranes after 60 mins by scintillation counting method
T1 sequence (P08908 whole entry): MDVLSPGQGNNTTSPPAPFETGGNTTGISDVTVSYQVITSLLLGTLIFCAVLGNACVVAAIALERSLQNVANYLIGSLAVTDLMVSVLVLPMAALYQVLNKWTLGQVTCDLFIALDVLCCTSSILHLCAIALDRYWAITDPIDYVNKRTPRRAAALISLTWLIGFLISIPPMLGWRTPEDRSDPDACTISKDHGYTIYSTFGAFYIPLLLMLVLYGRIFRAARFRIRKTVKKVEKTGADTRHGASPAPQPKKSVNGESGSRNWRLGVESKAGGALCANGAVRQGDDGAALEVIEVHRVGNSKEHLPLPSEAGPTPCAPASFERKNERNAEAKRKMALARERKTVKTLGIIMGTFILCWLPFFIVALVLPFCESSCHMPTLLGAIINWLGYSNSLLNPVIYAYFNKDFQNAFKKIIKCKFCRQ

D(3) dopamine receptor = D(3) dopamine receptor (Homo sapiens, UniProt P35462); assay: Displacement of [3H]methyl-spiperone from recombinant human D3 receptor expressed in CHO cell membranes after 60 mins by scintillation counting method
Sequence of D(3) dopamine receptor (P35462 whole entry): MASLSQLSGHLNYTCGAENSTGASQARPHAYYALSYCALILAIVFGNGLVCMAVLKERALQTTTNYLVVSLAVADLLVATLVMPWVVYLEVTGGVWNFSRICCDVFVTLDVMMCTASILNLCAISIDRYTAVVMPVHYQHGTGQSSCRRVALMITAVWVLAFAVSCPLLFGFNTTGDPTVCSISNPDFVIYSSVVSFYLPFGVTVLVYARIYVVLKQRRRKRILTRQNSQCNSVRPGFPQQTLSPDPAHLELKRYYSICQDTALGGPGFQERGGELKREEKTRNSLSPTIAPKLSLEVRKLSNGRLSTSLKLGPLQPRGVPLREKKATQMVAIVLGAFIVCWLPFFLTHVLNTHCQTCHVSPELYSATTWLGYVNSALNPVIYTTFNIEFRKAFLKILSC

[2] = molecular target: 5-hydroxytryptamine receptor 2A (Homo sapiens, UniProt P28223); assay: Displacement of [3H]ketanserin from recombinant human 5-HT2A receptor expressed in HEK293 cell membranes after 60 mins by scintillation counting method
Sequence of 5-hydroxytryptamine receptor 2A (P28223 whole entry): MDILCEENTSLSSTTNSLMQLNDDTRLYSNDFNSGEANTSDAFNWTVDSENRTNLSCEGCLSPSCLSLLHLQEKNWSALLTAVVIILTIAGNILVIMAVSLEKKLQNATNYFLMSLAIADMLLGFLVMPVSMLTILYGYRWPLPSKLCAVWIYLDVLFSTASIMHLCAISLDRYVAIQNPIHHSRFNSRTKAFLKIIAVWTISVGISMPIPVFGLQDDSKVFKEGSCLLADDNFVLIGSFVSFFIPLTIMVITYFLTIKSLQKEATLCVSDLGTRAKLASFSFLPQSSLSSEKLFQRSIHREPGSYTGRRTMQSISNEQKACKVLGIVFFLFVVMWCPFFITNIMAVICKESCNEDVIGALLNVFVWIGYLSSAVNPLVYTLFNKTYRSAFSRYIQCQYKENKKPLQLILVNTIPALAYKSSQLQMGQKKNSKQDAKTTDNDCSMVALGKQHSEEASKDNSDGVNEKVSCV

CHO = assay: Selectivity ratio of Ki for displacement of [3H]spiperone from recombinant human D2L receptor expressed in CHO cell membranes to Ki for displacement of [3H]methyl-spiperone from recombinant human D3 receptor expressed in CHO cell membranes
How it was run: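 D2L binding: CHO membranes (16 µg protein) with 0.3 nM [3H]methyl-spiperone in 50 mM Tris-HCl pH 7.4, 120 mM NaCl, 10 mM MgCl2, 1 mM EDTA, with butaclamol for nonspecific binding. D3 binding: membranes (8 µg) with 0.3 nM [3H]methyl-spiperone in the same Tris buffer with 5 mM KCl, 5 mM MgCl2, 5 mM EDTA, with (+)butaclamol for nonspecific binding. Both run 60 min at 22 °C, then GF/B filtration. Ki by Cheng–Prusoff; ratio is D2 Ki/D3 Ki.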

D(2) dopamine receptor = D(2) dopamine receptor (Homo sapiens, UniProt P14416); assay: Displacement of [3H]spiperone from recombinant human D2L receptor expressed in CHO cell membranes after 60 mins by scintillation counting method
Sequence of D(2) dopamine receptor (P14416 whole entry): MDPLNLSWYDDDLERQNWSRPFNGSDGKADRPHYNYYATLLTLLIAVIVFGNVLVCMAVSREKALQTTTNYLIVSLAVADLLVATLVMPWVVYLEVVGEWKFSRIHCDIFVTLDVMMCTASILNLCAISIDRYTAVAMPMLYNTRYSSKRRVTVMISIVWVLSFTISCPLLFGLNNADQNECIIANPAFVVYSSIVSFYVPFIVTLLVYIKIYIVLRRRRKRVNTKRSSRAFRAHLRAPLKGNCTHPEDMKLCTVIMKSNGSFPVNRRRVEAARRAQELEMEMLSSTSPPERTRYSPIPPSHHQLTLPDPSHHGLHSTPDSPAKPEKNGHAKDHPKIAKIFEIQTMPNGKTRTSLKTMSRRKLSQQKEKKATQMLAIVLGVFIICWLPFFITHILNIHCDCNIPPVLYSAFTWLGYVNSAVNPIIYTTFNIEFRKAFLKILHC

For `CC(C)N(C(=O)N[C@H]1CC[C@H](CCN2CCN(c3nsc4ccccc34)CC2)CC1)C(C)C`, which Ki [1] is on record?
Its Ki is 2.3 nM.

What about the Ki (D(3) dopamine receptor) of the same compound?
Its Ki is 1.4 nM.

What about the Ki [2] of the same compound?
Its Ki is 0.38 nM.

And the Ratio Ki (CHO)?
Its Ratio Ki is 0.51.

And the Ki (D(2) dopamine receptor)?
Its Ki is 0.72 nM.

For `O=C(N[C@H]1CC[C@H](CCN2CCN(c3nsc4ccccc34)CC2)CC1)c1ccccc1`, which Ki [1] is on record?
Its Ki is 1.7 nM.

What about the Ki (D(3) dopamine receptor) of the same compound?
The Ki was 0.047 nM.

And the Ki [2]?
The Ki was 0.24 nM.

And the Ratio Ki (CHO)?
Its Ratio Ki is 7.02.

And the Ki (D(2) dopamine receptor)?
Its Ki is 0.33 nM.

`O=S(=O)(N[C@H]1CC[C@H](CCN2CCN(c3nsc4ccccc34)CC2)CC1)c1cccnc1` was tested. Which Ki [1] did it give?
Its Ki is 11 nM.

And the Ki (D(3) dopamine receptor)?
The Ki was 0.058 nM.

What about the Ki [2] of the same compound?
The Ki was 8.1 nM.

What about the Ratio Ki (CHO) of the same compound?
Its Ratio Ki is 6.03.

And the Ki (D(2) dopamine receptor)?
The Ki was 0.35 nM.

Which results are given for `CS(=O)(=O)N[C@H]1CC[C@H](CCN2CCN(c3nsc4ccccc34)CC2)CC1`?
Ki [1]: 1.3 nM; Ki (D(3) dopamine receptor): 0.095 nM; Ki [2]: 0.28 nM; Ratio Ki (CHO): 93.7; Ki (D(2) dopamine receptor): 8.9 nM

Which Ratio Ki (CHO) does the source give for `O=C(N[C@H]1CC[C@H](CCN2CCN(c3nsc4ccccc34)CC2)CC1)c1ccc[nH]1` here?
Its Ratio Ki is 0.68.

`O=C(c1ccco1)N1CCC(CCN2CCN(c3nsc4ccccc34)CC2)CC1` was tested. Which Ki [1] did it give?
Its Ki is 0.72 nM.

What about the Ki (D(3) dopamine receptor) of the same compound?
The Ki was 7.3 nM.

And the Ki [2]?
Its Ki is 2.2 nM.

And the Ratio Ki (CHO)?
The Ratio Ki was 2.2.

And the Ki (D(2) dopamine receptor)?
The Ki was 15 nM.

What does the source list for `COCC(=O)N[C@H]1CC[C@H](CCN2CCN(c3nsc4ccccc34)CC2)CC1`?
Ki [1]: 3 nM; Ki (D(3) dopamine receptor): 0.31 nM; Ki [2]: 0.24 nM; Ratio Ki (CHO): 31; Ki (D(2) dopamine receptor): 9.6 nM

Which results are given for `CN(C(=O)N[C@H]1CC[C@H](CCN2CCN(c3nsc4ccccc34)CC2)CC1)c1ccccc1`?
Ki [1]: 5.2 nM; Ki (D(3) dopamine receptor): 1.2 nM

Which results are given for `CCCC(=O)N[C@H]1CC[C@H](CCN2CCN(c3nsc4ccccc34)CC2)CC1`?
Ki [1]: 2.1 nM; Ki (D(3) dopamine receptor): 0.14 nM; Ki [2]: 0.87 nM; Ratio Ki (CHO): 20; Ki (D(2) dopamine receptor): 2.8 nM

How did the Ki [1] turn out when `O=C(N[C@H]1CC[C@H](CCN2CCN(c3nsc4ccccc34)CC2)CC1)C1CCCCC1` was run?
The Ki was 5.6 nM.

And the Ki (D(3) dopamine receptor)?
The Ki was 0.19 nM.

And the Ki [2]?
The Ki was 0.36 nM.

And the Ratio Ki (CHO)?
Its Ratio Ki is 4.95.

What about the Ki (D(2) dopamine receptor) of the same compound?
Its Ki is 0.94 nM.

What does the source list for `O=C(N[C@H]1CC[C@H](CCN2CCN(c3nsc4cc([N+](=O)[O-])ccc34)CC2)CC1)c1ccco1`?
Ki [1]: 39 nM; Ki (D(3) dopamine receptor): 0.24 nM; Ki [2]: 1.8 nM; Ratio Ki (CHO): 108; Ki (D(2) dopamine receptor): 26 nM

How did the Ki [1] turn out when `CCOC(=O)N[C@H]1CC[C@@H](CCN2CCN(c3nsc4ccccc34)CC2)CC1` was run?
Its Ki is 0.57 nM.

And the Ki (D(3) dopamine receptor)?
The Ki was 2 nM.

What about the Ki [2] of the same compound?
Its Ki is 0.18 nM.

And the Ratio Ki (CHO)?
Its Ratio Ki is 2.

And the Ki (D(2) dopamine receptor)?
Its Ki is 4 nM.

Which Ki [1] does the source give for `CCOC(=O)N1CCC(CCN2CCN(c3nsc4ccccc34)CC2)CC1` here?
Its Ki is 1.3 nM.

And the Ki (D(3) dopamine receptor)?
The Ki was 8.7 nM.

And the Ki [2]?
Its Ki is 3.3 nM.

And the Ratio Ki (CHO)?
The Ratio Ki was 1.15.

And the Ki (D(2) dopamine receptor)?
Its Ki is 10 nM.

`Nc1ccc2c(N3CCN(CC[C@H]4CC[C@H](NC(=O)c5ccco5)CC4)CC3)nsc2c1` was tested. Which Ki [1] did it give?
Its Ki is 33 nM.

What about the Ki (D(3) dopamine receptor) of the same compound?
The Ki was 1.1 nM.

What about the Ki [2] of the same compound?
The Ki was 4.3 nM.

And the Ratio Ki (CHO)?
The Ratio Ki was 12.7.

And the Ki (D(2) dopamine receptor)?
Its Ki is 14 nM.

For `CCN(C)C(=O)N[C@H]1CC[C@H](CCN2CCN(c3nsc4ccccc34)CC2)CC1`, which Ki [1] is on record?
Its Ki is 1.4 nM.

What about the Ki (D(3) dopamine receptor) of the same compound?
The Ki was 0.78 nM.

What about the Ki [2] of the same compound?
Its Ki is 0.5 nM.

And the Ratio Ki (CHO)?
Its Ratio Ki is 0.65.

What about the Ki (D(2) dopamine receptor) of the same compound?
The Ki was 0.51 nM.

Which results are given for `O=C(N[C@H]1CC[C@H](CCN2CCN(c3nsc4ccccc34)CC2)CC1)c1cccnc1`?
Ki [1]: 2.1 nM; Ki (D(3) dopamine receptor): 0.09 nM; Ki [2]: 0.29 nM; Ratio Ki (CHO): 9.44; Ki (D(2) dopamine receptor): 0.85 nM

What does the source list for `CN([C@H]1CC[C@H](CCN2CCN(c3nsc4ccccc34)CC2)CC1)S(=O)(=O)c1cccs1`?
Ki [1]: 2.9 nM; Ki (D(3) dopamine receptor): 0.046 nM; Ki [2]: 1.2 nM; Ratio Ki (CHO): 6.52; Ki (D(2) dopamine receptor): 0.3 nM

What does the source list for `N[C@H]1CC[C@H](CCN2CCN(c3nsc4ccccc34)CC2)CC1`?
Ki [1]: 7.2 nM; Ki (D(3) dopamine receptor): 9.6 nM; Ki [2]: 0.21 nM; Ratio Ki (CHO): 0.48; Ki (D(2) dopamine receptor): 4.6 nM

With `Cc1ccc(S(=O)(=O)N[C@H]2CC[C@H](CCN3CCN(c4nsc5ccccc45)CC3)CC2)cc1` as the compound, how does the Ki [1] read?
The Ki was 3.9 nM.

And the Ki (D(3) dopamine receptor)?
Its Ki is 0.062 nM.

And the Ki [2]?
Its Ki is 0.26 nM.

And the Ratio Ki (CHO)?
The Ratio Ki was 6.77.

And the Ki (D(2) dopamine receptor)?
Its Ki is 0.42 nM.

Which Ki [1] does the source give for `CCC(=O)N[C@H]1CC[C@H](CCN2CCN(c3nsc4ccccc34)CC2)CC1` here?
Its Ki is 1.5 nM.

What about the Ki (D(3) dopamine receptor) of the same compound?
The Ki was 0.052 nM.

And the Ki [2]?
Its Ki is 1.1 nM.

And the Ratio Ki (CHO)?
The Ratio Ki was 346.

What about the Ki (D(2) dopamine receptor) of the same compound?
The Ki was 18 nM.

— ChEMBL document CHEMBL3872208, “Synthesis and pharmacological characterization of novel N-(trans-4-(2-(4-(benzo[d]isothiazol-3-yl)piperazin-1-yl)ethyl)cyclohexyl)amides as potential multireceptor atypical antipsychotics” (Eur J Med Chem, 2016)
